Assay results: ChEMBL document CHEMBL3244071, “3-Phenyl-5-[2,2,2-trifluoro-1-hydroxy-1-(trifluoromethyl)ethyl]indole-2-carbonitrile, a potent inhibitor of prostaglandin synthetase and of platelet aggregation” (J Med Chem, 1979)

Tests used:
[1] = target: prostaglandin G/H synthase 1 (Bos taurus) (UniProt O62664); experiment: Inhibition of prostaglandin synthetase (bovine) using arachidonic acid as substrate preincubated for 10 mins followed by substrate addition
Rattus norvegicus [2] = experiment: Toxicity in po dosed rat assessed as gastric ulcer incidence after 4 hrs; format: organism-based, Stomach; details: in vivo
In short: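 Male rats fasted 18 h with water ad libitum. Dosed orally 4 h before autopsy. Stomachs opened along the lesser curvature, everted, rinsed in saline and examined for focal petechiae.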

Rattus norvegicus [3] = experiment: Inhibition of PGF2-alpha formation in po dosed rat serum after 1 hr by radioimmunoassay; format: functional
In short: (§1)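 Male rats, about 200 g, five per group, dosed at various levels ip or orally by intubation. Killed 1 h later and serum prepared. Serum extracted with ethyl acetate, extract evaporated under nitrogen, then assayed by radioimmunoassay using rabbit antibodies raised to PGF2α.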

Platelet [4] = experiment: Inhibition of collagen-induced platelet aggregation in human platelet-rich plasma after 5 mins; format: functional
In short: (§2)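 Human PRP from centrifugation (180g, 15 min, room temperature); PPP from spinning PRP at 1000g for 2 min. 1 mL PRP stirred at 1000 rpm at 37 °C in a densitometer. Compounds added in physiological saline at various concentrations and incubated 5 min. Aggregation then triggered with ADP, epinephrine hydrochloride or human mammary-gland collagen. IC50 extrapolated from % inhibition vs log concentration.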

Rattus norvegicus [5] = experiment: Inhibition of PGF2-alpha formation in ip dosed rat serum after 1 hr by radioimmunoassay; format: functional
In short: as §1

Platelet [6] = experiment: Inhibition of ADP-induced platelet aggregation in human platelet-rich plasma after 5 mins; format: functional
In short: as §2

Platelet [7] = experiment: Inhibition of epinephrine hydrochloride-induced platelet aggregation in human platelet-rich plasma after 5 mins; format: functional
In short: as §2

Mus musculus = experiment: Inhibition of arachidonic acid-induced diarrhea in po dosed mouse treated for 1 hr prior to arachidonic acid-challenge measured after 30 mins; format: functional
In short: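 Male mice, 18-20 g, given compound orally 1 h before arachidonic acid 4 mg/kg ip. Diarrhea scored 0-4 on paper towels by pellet softness and wet ring.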

[8] = target: prostaglandin G/H synthase 1 (Bos taurus) (UniProt O62664); experiment: Ratio of indomethacin IC50 to compound IC50 for prostaglandin synthetase (bovine)
[9] = Toxicity in po dosed mouse; format: organism-based; details: in vivo
In short: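 Acute oral (single-dose) administration to mice; the endpoint was the LD50 in mg/kg.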

Rattus norvegicus [10] = organism: Rattus norvegicus; experiment: Toxicity in rat assessed as systemic antiinflammatory activity; format: organism-based; details: in vivo
Rattus norvegicus [11] = organism: Rattus norvegicus; experiment: Toxicity in rat assessed as systemic analgesic activity; format: organism-based; details: in vivo
[12] = Toxicity in po dosed mouse treated for 14 days; format: organism-based; details: in vivo
[13] = Homo sapiens, Platelet, Plasma, 5 min, read-out: IC50

| IC50 (Platelet [4]) [µM] | IC50 (Platelet [6]) [µM] | IC50 (Platelet [7]; platelet) [µM] | SMILES | IC50 [1] [µM] | ED50 (Rattus norvegicus [2]) [mg/kg] | ED50 (Rattus norvegicus [3]) [mg/kg] | ED50 (Rattus norvegicus [5]) [mg/kg] | IC50 (Platelet [7]; [13]) [µM] | ED50 (Mus musculus) [mg/kg] | Ratio IC50 [8] | LD50 [9] [mg/kg] | Activity (Rattus norvegicus [10]) | Activity (Rattus norvegicus [11]) | LD50 at 336 h [12] [mg/kg] |
| --- | --- | --- | --- | --- | --- | --- | --- | --- | --- | --- | --- | --- | --- | --- |
|  |  |  | NC(=O)c1[nH]c2ccc(C(O)(C(F)(F)F)C(F)(F)F)cc2c1-c1ccccc1 | 7 |  |  |  |  |  |  |  |  |  |  |
| 2.8 | 0.1 |  | COc1ccc2c(c1)c(CC(=O)O)c(C)n2C(=O)c1ccc(Cl)cc1 [INDOMETHACIN] |  | 3 | < 1 | < 1 | 3.2 | 0.8 |  |  |  |  |  |
| 31 | 25 | 18 | CC(=O)Oc1ccccc1C(=O)O [ASPIRIN] |  | 49 | 6.7 | 10 |  | 1.3 |  |  |  |  |  |

| SMILES | IC50 (Platelet [4]) [µM] | IC50 (Platelet [6]) [µM] | IC50 (Platelet [7]; platelet) [µM] | IC50 [1] [µM] | ED50 (Rattus norvegicus [2]) [mg/kg] | ED50 (Rattus norvegicus [3]) [mg/kg] | ED50 (Rattus norvegicus [5]) [mg/kg] | IC50 (Platelet [7]; [13]) [µM] | ED50 (Mus musculus) [mg/kg] | Ratio IC50 [8] | LD50 [9] [mg/kg] | Activity (Rattus norvegicus [10]) | Activity (Rattus norvegicus [11]) | LD50 at 336 h [12] [mg/kg] |
| --- | --- | --- | --- | --- | --- | --- | --- | --- | --- | --- | --- | --- | --- | --- |
| N#Cc1[nH]c2ccc(C(O)(C(F)(F)F)C(F)(F)F)cc2c1-c1ccccc1 | 4.2 | 7.3 |  | 0.5 | > 250 | 28 | 15 | 34 | 5 | 2 | > 1000 | Non-toxic | Non-toxic | > 1000 |
